In ChEMBL document CHEMBL1649560, “Beta-lactamase-mediated beta-lactam resistance in Campylobacter species: prevalence of Cj0299 (bla OXA-61) and evidence for a novel beta-Lactamase in C. jejuni” (2009):
≈ marks a conversion by molar mass, not a printed value.

Legend:
Type in all cases: functional
[1] = system: Campylobacter jejuni; experiment: Antibacterial activity against Campylobacter jejuni by NCCLS agar doubling dilution method
In short: (§1)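 MICs by agar doubling dilution following the NCCLS (CLSI) Campylobacter Working Group procedure, applied to ampicillin- and amoxicillin-resistant isolates from UK chicken flocks (2000–2006). C. jejuni NCTC 11168 and C. coli NCTC 11366 served as control strains. Resistance was called at an ampicillin cutoff of 8 μg/ml. Other agents were judged against Enterobacteriaceae guidelines (BSAC, CLSI).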

[2] = system: Campylobacter coli; experiment: Antibacterial activity against Campylobacter coli by NCCLS agar doubling dilution method; in short: as §1
[3] = system: Campylobacter jejuni; experiment: Antibacterial activity against bla gene-positive and nitrocefin reaction-negative beta-lactamase harboring Campylobacter jejuni NCTC 11168 by NCCLS agar doubling dilution method
In short: (§2)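 MICs of β-lactams by agar doubling dilution following the NCCLS (CLSI) Campylobacter Working Group procedure, with C. jejuni NCTC 11168 and C. coli NCTC 11366 as controls. Isolates were from UK poultry flocks. β-Lactamase status was set by Cj0299 PCR (281-bp amplimer) and by a nitrocefin colour change of sonicated lysate within 5 min, or within 30 min on repeat.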

[4] = system: Campylobacter jejuni; experiment: Antibacterial activity against bla gene-negative and nitrocefin reaction-negative beta-lactamase harboring Campylobacter jejuni isolate P835 by NCCLS agar doubling dilution method; in short: as §2
[5] = system: Campylobacter jejuni; experiment: Antibacterial activity against bla gene-negative and nitrocefin reaction-negative beta-lactamase harboring Campylobacter jejuni isolate P850 by NCCLS agar doubling dilution method; in short: as §2
[6] = system: Campylobacter jejuni; experiment: Antibacterial activity against bla gene-negative and nitrocefin reaction-negative beta-lactamase harboring Campylobacter jejuni isolate P1962 by NCCLS agar doubling dilution method; in short: as §2
[7] = system: Campylobacter jejuni; experiment: Antibacterial activity against bla gene-positive and nitrocefin reaction-positive beta-lactamase harboring Campylobacter jejuni isolate P285 by NCCLS agar doubling dilution method
In short: (§3)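 MICs by agar doubling dilution per the NCCLS (now CLSI) Campylobacter Working Group method. Isolates came from UK chicken flocks (feces, ceca or farm environment), 2000–2006. C. jejuni NCTC 11168 and C. coli NCTC 11366 served as control strains. The ampicillin resistance cutoff was 8 μg/ml; BSAC/CLSI Enterobacteriaceae guidelines were used for other agents.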

[8] = system: Campylobacter jejuni; experiment: Antibacterial activity against bla gene-positive and nitrocefin reaction-positive beta-lactamase harboring Campylobacter jejuni isolate P286 by NCCLS agar doubling dilution method; in short: as §3
[9] = system: Campylobacter jejuni; experiment: Antibacterial activity against bla gene-positive and nitrocefin reaction-positive beta-lactamase harboring Campylobacter jejuni isolate P305 by NCCLS agar doubling dilution method; in short: as §3
[10] = system: Campylobacter jejuni; experiment: Antibacterial activity against bla gene-positive and nitrocefin reaction-positive beta-lactamase harboring Campylobacter jejuni isolate P316 by NCCLS agar doubling dilution method; in short: as §3
[11] = system: Campylobacter jejuni; experiment: Antibacterial activity against bla gene-positive and nitrocefin reaction-positive beta-lactamase harboring Campylobacter jejuni isolate P338 by NCCLS agar doubling dilution method; in short: as §3
[12] = system: Campylobacter jejuni; experiment: Antibacterial activity against bla gene-positive and nitrocefin reaction-positive beta-lactamase harboring Campylobacter jejuni isolate P790 by NCCLS agar doubling dilution method; in short: as §3
[13] = system: Campylobacter jejuni; experiment: Antibacterial activity against bla gene-positive and nitrocefin reaction-positive beta-lactamase harboring Campylobacter jejuni isolate P1093 by NCCLS agar doubling dilution method; in short: as §2
[14] = system: Campylobacter jejuni; experiment: Antibacterial activity against bla gene-positive and nitrocefin reaction-positive beta-lactamase harboring Campylobacter jejuni isolate P1618 by NCCLS agar doubling dilution method; in short: as §2
[15] = system: Campylobacter jejuni; experiment: Antibacterial activity against bla gene-positive and nitrocefin reaction-positive beta-lactamase harboring Campylobacter jejuni isolate P1650 by NCCLS agar doubling dilution method; in short: as §2
[16] = system: Campylobacter jejuni; experiment: Antibacterial activity against bla gene-positive and nitrocefin reaction-positive beta-lactamase harboring Campylobacter jejuni isolate P1730 by NCCLS agar doubling dilution method; in short: as §3
[17] = system: Campylobacter jejuni; experiment: Antibacterial activity against bla gene-positive and nitrocefin reaction-negative beta-lactamase harboring Campylobacter jejuni isolate P1698 by NCCLS agar doubling dilution method; in short: as §2
[18] = system: Campylobacter jejuni; experiment: Antibacterial activity against bla gene-positive and nitrocefin reaction-negative beta-lactamase harboring Campylobacter jejuni isolate P1699 by NCCLS agar doubling dilution method; in short: as §2
[19] = system: Campylobacter jejuni; experiment: Antibacterial activity against bla gene-negative and nitrocefin reaction-positive beta-lactamase harboring Campylobacter jejuni isolate P843 by NCCLS agar doubling dilution method; in short: as §2
[20] = system: Campylobacter jejuni; experiment: Antibacterial activity against bla gene-negative and nitrocefin reaction-positive beta-lactamase harboring Campylobacter jejuni isolate P854 by NCCLS agar doubling dilution method; in short: as §2
[21] = system: Campylobacter coli; experiment: Antibacterial activity against bla gene-positive and nitrocefin reaction-positive beta-lactamase harboring Campylobacter coli isolate P321 by NCCLS agar doubling dilution method; in short: as §2
[22] = system: Campylobacter coli; experiment: Antibacterial activity against bla-positive and beta-lactamase-weakly positive Campylobacter coli isolate P1627 by NCCLS agar doubling dilution method; in short: as §3
[23] = system: Campylobacter coli; experiment: Antibacterial activity against bla gene-positive and nitrocefin reaction-positive beta-lactamase harboring Campylobacter coli isolate P1826 by NCCLS agar doubling dilution method; in short: as §2
[24] = system: Campylobacter jejuni; experiment: Antibacterial activity against Campylobacter jejuni isolate P270 harboring blaOXA-61::cat gene by NCCLS agar doubling dilution method
[25] = system: Campylobacter jejuni; experiment: Antibacterial activity against Campylobacter jejuni isolate P338 harboring blaOXA-61::cat gene by NCCLS agar doubling dilution method
In short: (§4)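 Agar doubling dilution MICs (NCCLS/CLSI Campylobacter Working Group method) against Cj0299-inactivated mutants. Mutants were made by transforming the C. jejuni isolate with pCI and selecting on Mueller-Hinton agar with 10 μg/ml chloramphenicol for 3–5 days. Chromosomal insertion was confirmed by PCR with Cj0299 and cat primers.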

[26] = system: Campylobacter jejuni; experiment: Antibacterial activity against Campylobacter jejuni isolate P1093 harboring blaOXA-61::cat gene by NCCLS agar doubling dilution method; in short: as §4

| Compound | MIC50 [1] [µg/mL] | MIC90 [1] [µg/mL] | MIC50 [2] [µg/mL] | MIC90 [2] [µg/mL] | MIC [3] [µg/mL] | MIC [4] [µg/mL] | MIC [5] [µg/mL] | MIC [6] [µg/mL] | MIC [7] [µg/mL] | MIC [8] [µg/mL] | MIC [9] [µg/mL] | MIC [10] [µg/mL] | MIC [11] [µg/mL] | MIC [12] [µg/mL] | MIC [14] [µg/mL] | MIC [15] [µg/mL] | MIC [16] [µg/mL] | MIC [17] [µg/mL] | MIC [18] [µg/mL] | MIC [19] [µg/mL] | other results |
| --- | --- | --- | --- | --- | --- | --- | --- | --- | --- | --- | --- | --- | --- | --- | --- | --- | --- | --- | --- | --- | --- |
| CC1(C)S[C@@H]2[C@H](NC(=O)[C@H](N)c3ccc(O)cc3)C(=O)N2[C@H]1C(=O)O [AMOXICILLIN] | 64 (≈ 175 µM) | 128 (≈ 350 µM) | 128 (≈ 350 µM) | > 128 | 4 (≈ 10.9 µM) | 0.25 (≈ 0.684 µM) | 1 (≈ 2.74 µM) | 2 (≈ 5.47 µM) | 64 (≈ 175 µM) | 64 (≈ 175 µM) | 64 (≈ 175 µM) | 32 (≈ 87.6 µM) | 64 (≈ 175 µM) | 64 (≈ 175 µM) | 64 (≈ 175 µM) | 64 (≈ 175 µM) | 64 (≈ 175 µM) | 128 (≈ 350 µM) | 64 (≈ 175 µM) | 64 (≈ 175 µM) | MIC [13]: 64 µg/mL (≈ 175 µM); MIC [20]: 128 µg/mL (≈ 350 µM); MIC [21]: 64 µg/mL (≈ 175 µM); MIC [22]: 8 µg/mL (≈ 21.9 µM); MIC [23]: 128 µg/mL (≈ 350 µM) |
| C[C@H]1[C@H](NC(=O)/C(=N\OC(C)(C)C(=O)O)c2csc(N)n2)C(=O)N1S(=O)(=O)O [AZTREONAM] | 64 (≈ 147 µM) | > 128 | 64 (≈ 147 µM) | > 128 | 64 (≈ 147 µM) | 128 (≈ 294 µM) | > 32 | 4 (≈ 9.19 µM) | > 128 | > 128 | > 128 | > 128 | 128 (≈ 294 µM) | > 128 | 64 (≈ 147 µM) | 128 (≈ 294 µM) | 32 (≈ 73.5 µM) | 128 (≈ 294 µM) | < 1 | > 128 | MIC [20]: 4 µg/mL (≈ 9.19 µM); MIC [21]: > 128 µg/mL; MIC [22]: > 128 µg/mL; MIC [23]: 32 µg/mL (≈ 73.5 µM) |
| CC1(C)S[C@@H]2[C@H](NC(=O)C(C(=O)O)c3ccccc3)C(=O)N2[C@H]1C(=O)O (some centres undefined) [CARBENICILLIN] | 128 (≈ 338 µM) | 256 (≈ 677 µM) | 128 (≈ 338 µM) | 256 (≈ 677 µM) | 16 (≈ 42.3 µM) | 8 (≈ 21.1 µM) | 256 (≈ 677 µM) | < 16 | 256 (≈ 677 µM) | 256 (≈ 677 µM) | > 256 | 128 (≈ 338 µM) | 128 (≈ 338 µM) | 256 (≈ 677 µM) | 128 (≈ 338 µM) | 64 (≈ 169 µM) | 128 (≈ 338 µM) | 32 (≈ 84.6 µM) | 64 (≈ 169 µM) | < 16 | MIC [24]: 4 µg/mL (≈ 10.6 µM); MIC [25]: 8 µg/mL (≈ 21.1 µM); MIC [13]: 256 µg/mL (≈ 677 µM); MIC [26]: 16 µg/mL (≈ 42.3 µM); MIC [20]: > 256 µg/mL; MIC [21]: 256 µg/mL (≈ 677 µM); MIC [22]: 32 µg/mL (≈ 84.6 µM); MIC [23]: 128 µg/mL (≈ 338 µM) |
| Cn1nnnc1SCC1=C(C(=O)O)N2C(=O)[C@@H](NC(=O)[C@H](O)c3ccccc3)[C@H]2SC1 [CEFAMANDOLE] | > 256 | > 256 | > 256 | > 256 | – | – | – | – | – | – | – | – | – | – | – | – | – | – | – | – | – |
| CO/N=C(\C(=O)N[C@@H]1C(=O)N2C(C(=O)O)=C(COC(C)=O)CS[C@H]12)c1csc(N)n1 [CEFOTAXIME] | 4 (≈ 8.78 µM) | 8 (≈ 17.6 µM) | 4 (≈ 8.78 µM) | 8 (≈ 17.6 µM) | 2 (≈ 4.39 µM) | 4 (≈ 8.78 µM) | 8 (≈ 17.6 µM) | 1 (≈ 2.2 µM) | 8 (≈ 17.6 µM) | 8 (≈ 17.6 µM) | 4 (≈ 8.78 µM) | 4 (≈ 8.78 µM) | 8 (≈ 17.6 µM) | 4 (≈ 8.78 µM) | 16 (≈ 35.1 µM) | 4 (≈ 8.78 µM) | 4 (≈ 8.78 µM) | 4 (≈ 8.78 µM) | 4 (≈ 8.78 µM) | 4 (≈ 8.78 µM) | MIC [24]: 2 µg/mL (≈ 4.39 µM); MIC [25]: 8 µg/mL (≈ 17.6 µM); MIC [13]: 8 µg/mL (≈ 17.6 µM); MIC [26]: 4 µg/mL (≈ 8.78 µM); MIC [20]: 4 µg/mL (≈ 8.78 µM); MIC [21]: 4 µg/mL (≈ 8.78 µM); MIC [22]: 4 µg/mL (≈ 8.78 µM); MIC [23]: 2 µg/mL (≈ 4.39 µM) |
